Assay results taken from ChEMBL document CHEMBL5653624 (Biochem Pharmacol, 2016).
Active and inactive are the calls of the source. The calls are words filed in the database; no cut-off is given here.

Key:
RAW264.7 [1] = assay: Antiinflammatory activity in LPS/IFNgamma-stimulated mouse RAW264.7 cells assessed as effect on IkappaBalpha mRNA expression preincubated for 20 hrs followed by LPS/IFNgamma stimulation and measured after 4 hrs by RT-qPCR analysis; type: functional, cell-based; settings: time 24.0 hrs
HBE [2] = assay: Antiinflammatory activity in HBE cells assessed as effect on LPS/IFNgamma-induced IL-10 gene expression at 2 uM […] by RT-qPCR analysis; type: functional, cell-based; settings: Homo sapiens
Procedure, shortened: (§1)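 HBE cells (passage 73–103) or immortalized hASM cells (2–3 donors, passage 27–35), serum-starved. Then 2 μM RGFP966 for 20 h, with LPS/IFNγ for the last 4 h. Total RNA isolated; RT-qPCR by 2−ΔΔCt, fold change versus LPS/IFNγ control. Mean ± SD of 3–5 independent experiments.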

RAW264.7 [3] = assay: Antiinflammatory activity in LPS/IFNgamma-stimulated mouse RAW264.7 cells assessed as effect on IkappaBalpha expression preincubated for 20 hrs followed by LPS/IFNgamma stimulation and measured after 4 hrs by Western blot analysis; type: functional, cell-based; settings: time 24.0 hrs
Lung [4] = assay: Antiinflammatory activity in C57bl/6 mouse precision-cut lung slices assessed as effect on LPS/IFNgamma-induced HDAC2 gene expression at 1 to 10 uM preincubated for 20 hrs followed by LPS/IFNgamma stimulation and measured after 4 hrs by RT-qPCR analysis; type: functional, tissue-based; settings: dose 1-10 µM, time 24.0 hrs
RAW264.7 [5] = assay: Antiinflammatory activity in LPS/IFNgamma-stimulated mouse RAW264.7 cells assessed as reduction in HDAC1 expression preincubated for 20 hrs followed by LPS/IFNgamma stimulation and measured after 4 hrs by Western blot analysis; type: functional, cell-based; settings: time 24.0 hrs
Procedure, shortened: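 RAW 264.7 cells were LPS/IFNγ-stimulated after inhibitor exposure, then lysed in Hepes/Triton buffer containing DTT, butyrate and protease inhibitors, freeze-thawed and cleared. Immunoblot with milk blocking and overnight primary antibody at 4 °C. Densitometry normalized to β-actin, LPS/IFNγ control set at 100%. Mean ± SD of 4 independent experiments.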

RAW264.7 [6] = assay: Antiinflammatory activity in LPS/IFNgamma-stimulated mouse RAW264.7 cells assessed as effect on HDAC1 mRNA expression preincubated for 20 hrs followed by LPS/IFNgamma stimulation and measured after 4 hrs by RT-qPCR analysis; type: functional, cell-based; settings: time 24.0 hrs
RAW264.7 [7] = assay: Antiinflammatory activity in mouse RAW264.7 cells assessed as down regulation of LPS/IFNgamma-induced IL-6 gene expression at 1 uM preincubated for 20 hrs followed by LPS/IFNgamma stimulation and measured after 4 hrs by RT-qPCR analysis; type: functional, cell-based; settings: time 24.0 hrs
Procedure, shortened: (§2)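 RAW 264.7 macrophages in DMEM/10% FBS received 1 μM RGFP966 for 20 h, with LPS/IFNγ for the last 4 h. Washed with cold DPBS, total RNA isolated, integrity checked by 28S/18S. RT-qPCR by comparative Ct (2−ΔΔCt), fold change versus LPS/IFNγ control. Mean ± SD of 3–5 independent experiments.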

[8] = target: Histone deacetylase 1 (Mus musculus) (UniProt O09106); assay: Effect on HDAC1 nuclear localization in LPS/IFNgamma-stimulated mouse RAW264.7 cells preincubated for 20 hrs followed by LPS/IFNgamma stimulation and measured after 1 hr by Hoechst staining based confocal laser scanning microscopy; type: cell-based
Sequence of Histone deacetylase 1 (Mus musculus) (O09106 whole entry): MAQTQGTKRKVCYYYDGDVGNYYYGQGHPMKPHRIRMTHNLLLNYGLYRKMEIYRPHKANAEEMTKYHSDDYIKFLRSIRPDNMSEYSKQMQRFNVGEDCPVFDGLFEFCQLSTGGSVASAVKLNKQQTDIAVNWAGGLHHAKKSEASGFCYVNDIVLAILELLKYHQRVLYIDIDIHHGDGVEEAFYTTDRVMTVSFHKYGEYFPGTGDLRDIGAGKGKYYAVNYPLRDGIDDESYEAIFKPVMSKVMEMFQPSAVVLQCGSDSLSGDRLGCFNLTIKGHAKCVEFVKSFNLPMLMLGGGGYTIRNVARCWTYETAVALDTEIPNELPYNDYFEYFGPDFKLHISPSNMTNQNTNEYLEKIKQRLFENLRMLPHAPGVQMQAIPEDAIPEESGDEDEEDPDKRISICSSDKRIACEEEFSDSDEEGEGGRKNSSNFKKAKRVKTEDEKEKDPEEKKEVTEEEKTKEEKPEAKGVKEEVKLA
Procedure, shortened: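 RAW 264.7 cells at 20,000 cells/cm2 received 1 μM RGFP966 for 20 h, then 1 h LPS/IFNγ. Fixed in 4% formaldehyde, permeabilized with 0.25% Triton X-100, blocked with 5% BSA. Primary antibodies 2 h at 4 °C, AlexaFluor secondaries 1 h, Hoechst nuclear stain. Confocal imaging at 630×; 4 independent experiments.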

RAW264.7 [9] = assay: Antiinflammatory activity in mouse RAW264.7 cells assessed as down regulation of LPS/IFNgamma-induced IL-1beta gene expression at 1 uM preincubated for 20 hrs followed by LPS/IFNgamma stimulation and measured after 4 hrs by RT-qPCR analysis; type: functional, cell-based; settings: time 24.0 hrs; procedure, shortened: as §2
Lung [10] = assay: Antiinflammatory activity in C57bl/6 mouse precision-cut lung slices assessed as down regulation of LPS/IFNgamma-induced iNOS gene expression at 1 to 10 uM preincubated for 20 hrs followed by LPS/IFNgamma stimulation and measured after 4 hrs by RT-qPCR analysis; type: functional, tissue-based; settings: dose 1-10 µM, time 24.0 hrs
Procedure, shortened: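 PCLS, 250 μm thick, cut from agarose-filled lungs of male C57bl/6 mice (24–28 g, 8–10 weeks). Three slices per well at 37 °C, 5% CO2. Slices received RGFP966 at 1 and 10 μM final for 20 h, with 10 ng/ml LPS and 10 ng/ml IFNγ stimulation. RNA isolated; RT-qPCR fold change versus LPS/IFNγ control by 2−ΔΔCt. Mean ± SD, n = 3–5.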

HBE [11] = assay: Antiinflammatory activity in HBE cells assessed as up regulation of LPS/IFNgamma-induced IL-6 gene expression at 2 uM […] by RT-qPCR analysis; type: functional, cell-based; settings: Homo sapiens; procedure, shortened: as §1
[12] = target: T1, Histone deacetylase 3 (Mus musculus) (UniProt O88895); assay: Inhibition of HDAC3 in mouse RAW264.7 cells assessed as effect on histone H3 peptide (KQLATKAAR) acetylation measured after 20 hrs by LC-MS/MS analysis; type: cell-based
T1 sequence (whole entry): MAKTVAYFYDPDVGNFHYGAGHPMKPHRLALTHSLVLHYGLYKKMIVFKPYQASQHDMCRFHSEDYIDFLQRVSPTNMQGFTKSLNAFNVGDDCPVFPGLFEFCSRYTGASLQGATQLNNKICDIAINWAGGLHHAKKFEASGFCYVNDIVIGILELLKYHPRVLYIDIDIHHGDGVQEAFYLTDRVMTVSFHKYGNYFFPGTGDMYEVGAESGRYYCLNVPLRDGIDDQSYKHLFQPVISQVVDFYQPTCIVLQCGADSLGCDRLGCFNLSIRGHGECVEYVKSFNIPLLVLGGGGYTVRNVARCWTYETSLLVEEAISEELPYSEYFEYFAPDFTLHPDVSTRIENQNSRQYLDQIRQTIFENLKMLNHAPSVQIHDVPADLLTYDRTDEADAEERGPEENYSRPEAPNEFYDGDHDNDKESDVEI
Procedure, shortened: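 Histones from RAW 264.7 (20 h treatment) run on 15% SDS-PAGE (7 μg), Coomassie-stained H3/H4 bands excised, destained, and chemically acetylated with acetic anhydride-d6 in 1 M ammonium bicarbonate; endogenous lysine acetylation ratio derived by mass spectrometry from deuterated versus non-deuterated acetyl mass difference.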

[13] = target: T1, Histone deacetylase 3 (Mus musculus); assay: Inhibition of HDAC3 in mouse RAW264.7 cells assessed as effect on histone H3 acetylation measured after 20 hrs by Western blot analysis; type: cell-based
Procedure, shortened: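 Histones extracted from RAW 264.7 cells after 20 h inhibitor treatment, protein quantified by micro BCA (BSA standard), and H3 and H4 acetylation assessed by Western blot versus vehicle-treated cells.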

[14] = target: T1, Histone deacetylase 3 (Mus musculus); assay: Inhibition of HDAC3 in mouse RAW-Blue cells assessed as reduction in LPS/IFNgamma-induced NF-kappaB p65 transcriptional activity preincubated for 16 hrs followed by LPS/IFNgamma stimulation and measured after 4 hrs by SEAP reporter gene assay; type: cell-based; settings: time 20.0 hrs
Procedure, shortened: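 RAW-Blue cells (RAW 264.7-derived, stably expressing an NF-κB/AP-1-inducible secreted embryonic alkaline phosphatase) exposed to inhibitor for 20 h total, with 10 ng/ml LPS plus 10 ng/ml IFNγ added for the final 4 h. Supernatant mixed with QUANTI-Blue medium, 37 °C 1–2 h in the dark, absorbance 630 nm; reported as % of control.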

Activity [8]: inactive
inhibition [12]: inactive
inhibition [13]: inactive
inhibition [14]: Active
SMILES: Nc1cc(F)ccc1NC(=O)/C=C/c1cnn(C/C=C/c2ccccc2)c1
Activity (RAW264.7 [1]): inactive
Activity (HBE [2]): inactive
Activity (RAW264.7 [3]): inactive
Activity (Lung [4]): inactive
Activity (RAW264.7 [5]): Active
Activity (RAW264.7 [6]): inactive
Activity (RAW264.7 [7]): Active
Activity (RAW264.7 [9]): Active
Activity (Lung [10]): Active
Activity (HBE [11]): Active
